# In the library only some 3.7% were active in any assay of this set; here they are far more common.
# core dimer inh: inhibitors of HCV core protein dimerization, primary screen, biochemical, TR-FRET, high-throughput; 300,000 tested, 0.33% active; TR-FRET GST/Flag-core106 dimerization, 1536-well; AID 1899, 2009; inhibition, % at 5 µM;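 active = inhibition above the mean of all tested compounds plus 3 SD, set per screening campaign, cut at about 45% in these data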
#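 assay system = GST-tagged and Flag-tagged HCV core protein residues 1-106 | controls = unlabelled core106 and no-GST-core106 wells | incubation = compound-protein-antibody incubation 4 h at 22.5 °C | probe or stimulus = Eu donor and XL665 acceptor anti-tag antibodies | read-out = % inhibition based on acceptor/donor emission ratio | signal = TR-FRET 671 and 617 nm emission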
# HCV NS3 hel inh: inhibitors of HCV NS3 helicase, primary screen, biochemical, Cy5 molecular beacon fluorescence; Hepatitis C virus NS3 helicase; 290,000 tested, 0.56% active; inhibition, % at 10.9 µM; NS3 helicase DNA unwinding;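 active = inhibition above the mean of all tested compounds plus 3 SD, set per campaign, cut at about 35% in these data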;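 also: 0% = DMSO wells and 100% = thioflavine S control wells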
#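 Measured by: Cy5 fluorescence, 0 and 60 min reads / Assay system: NS3 helicase fragment of HCV / Control set: low DMSO, high thioflavine S at 110 µM / Times: 1 h reaction at 25 °C, ATP-initiated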
# TAAR1 agonist: human TAAR1 agonists, primary screen, Fluo-8 calcium fluorescence, CHO RD-HGA16 cells. Trace amine-associated receptor 1 (Homo sapiens), Q96RJ0. vehicle wells 0%, saturating PEA agonist 100%. activation, % at 3 µM. 360,000 tested, 0.99% active;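 active = activation above the mean activation of all test compounds in the run plus 3 SD, cut at about 38% in these data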
# Target sequence (Q96RJ0 whole entry, looked up): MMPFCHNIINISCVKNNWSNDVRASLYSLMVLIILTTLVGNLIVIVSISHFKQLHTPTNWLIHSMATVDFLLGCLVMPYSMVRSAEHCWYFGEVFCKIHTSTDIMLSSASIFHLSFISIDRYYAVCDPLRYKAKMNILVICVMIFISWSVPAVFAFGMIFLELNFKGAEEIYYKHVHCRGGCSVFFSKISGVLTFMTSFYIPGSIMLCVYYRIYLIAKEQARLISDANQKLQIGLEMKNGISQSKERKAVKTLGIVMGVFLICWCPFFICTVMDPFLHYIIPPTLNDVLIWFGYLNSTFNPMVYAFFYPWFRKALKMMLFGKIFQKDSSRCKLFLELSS
#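 Test system: RD-HGA16 (CHO) cells co-expressing Gα16 and hTAAR1 | Doses: Single dose, 3 µM | Schedule: 17-24 h seeding, 75 min 37 °C dye, 30 min RT | Evaluation: % activation from peak over basal fluorescence ratio, DMSO-to-PEA scaled | Technique: Kinetic Fluo-8 calcium fluorescence | Benchmarks: Low control DMSO, high control PEA (EC100)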
# rCAG RNA binder: binders of r(CAG) RNA repeats, primary screen, biochemical, fluorescence | r(CAG) RNA repeat, TO-PRO-1 dye displacement fluorescence | inhibition, % at 3 µM | 370,000 tested, 1.3% active;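 active = inhibition above the plate cutoff, the mean of all test compounds on that plate plus 3 SD, cut at about 35% in these data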;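 also: 0% = DMSO alone and 100% = 100 µM mitoxantrone as full dye displacement; higher means more dye released from RNA so lower well fluorescence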
# TAAR1 antagonist: human TAAR1 antagonists, primary screen, Fluo-8 calcium fluorescence, CHO RD-HGA16 cells; Trace amine-associated receptor 1 (Homo sapiens), Q96RJ0; antagonist; inhibition, % at 3 µM; 360,000 tested, 1.5% active;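 active = inhibition above a per-plate cutoff, the mean inhibition of test compounds on that plate plus 3 SD, cut at about 49% in these data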;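 also: 0% = DMSO plus EC80 beta-PEA response and 100% = DMSO alone without agonist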
#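 Assay system: RD-HGA16 CHO cells with stable hTAAR1 and Gα16 / Reagent: EC80 β-phenethylamine stimulus / Doses: 3 µM, single point / Timing: dye loading 75 min at 37 °C, then 30 min room temperature / Measured by: Fluo-8 intracellular calcium dye fluorescence, real-time kinetic reads / Controls: vehicle wells and EC80 agonist wells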
# * hit, by the source's call; · = not tested or not shown.
SMILES,core dimer inh,HCV NS3 hel inh,TAAR1 agonist,rCAG RNA binder,TAAR1 antagonist
CC(C)(C)c1nnc(N/N=C/c2cc(Br)ccc2O)n(N)c1=O,-2,7,25,4,68*
COc1cccc(CN(C)C(=O)c2cc(-c3ccc(OC)c(OC)c3)nc3ccccc23)c1,·,-21,3,-1,51*
COc1ccc(-c2cc(-c3ccccc3)c(C#N)c(SCC(=O)Nc3ncc(C)s3)n2)cc1,56*,4,-1,18,-13
Nc1ccccc1SC1CC(=O)N(c2ccc3c(c2)OCCO3)C1=O (stereo not drawn),2,-10,11,-2,6
COC(=O)c1ccc(CNC(=O)c2ccc(S(=O)(=O)N(C)c3ccccc3OC)cc2)cc1,·,·,21,5,57*
N#Cc1ccccc1S(=O)(=O)N1CCN(c2nc(-c3cccnc3)nc3ccccc23)CC1,·,·,17,7,51*
CS(=O)(=O)c1ccc2nc(NC(=O)CCC(=O)c3cccs3)sc2c1,74*,-1,7,20,-10
Cc1ccccc1N=C1SC(CC(=O)Nc2ccc3ccccc3c2)C(=O)N1Cc1ccccn1 (stereo not drawn),14,-17,10,12,51*
CCOC(=O)C1(Cc2ccccc2)CCN(Cc2ccccc2OC)CC1,·,·,·,-1,·
O=S1(=O)C=CCN1Cc1cn(Cc2ccc(C(F)(F)F)cc2)nn1,·,·,·,-1,·
COc1ccc(/C=C2\SC(=S)N(CCC(=O)Nc3ccc(C(=O)O)cc3)C2=O)cc1OC,-9,0,·,·,·
CCOc1cccc(=O)c2c(C)n(Cc3ccccc3)c(C)c12,50*,27,2,1,-5
COc1ccc(CN(C)S(=O)(=O)c2nnc(NC(=O)c3ccccc3OC)s2)cc1OC,-1,-2,7,15,31
CCCCNc1nc(NCc2ccccc2)nc2ccccc12,·,·,78*,15,92*
C[C@H](O)[C@@H]1CN2CCc3c([nH]c4cccc(-c5ccccc5)c34)[C@@H]2C[C@@H]1N(C)C(=O)c1ccco1,·,·,·,9,·
COc1ccc(NC(=O)CSc2nc(O)cc(=O)n2C)cc1,1,6,-3,33,9
Brc1cc(Br)c2ncnc(N3CCCCC3)c2c1,61*,2,12,1,-24
COC(=O)[C@@]12CCCCC3=C1N(CCC3)C(=O)[C@H]2CC(=O)N1CCSCC1,·,·,·,3,·
COc1ccc(OC2C(=O)N(Cc3ccc4c(c3)OCO4)C2c2sccc2C)cc1 (stereo not drawn),12,-13,3,-7,50*
CC(=O)c1ccc(Nc2nc(C(N)Cc3ccc(Cl)cc3)cs2)cc1 (stereo not drawn),·,·,50*,11,7
Cc1cc(Br)ccc1OCCCN1CCC(C(O)(c2ccccc2)c2ccccc2)CC1,·,·,·,4,·
Cc1nc2ccccc2c(=O)n1CCc1ccccc1,1,10,4,-4,5
Oc1c(C(c2ccccn2)N2CCCCC2)cc(Cl)c2cccnc12 (stereo not drawn),-2,11,0,1,-11
C=CCC[C@@H](Cc1ccc(F)cc1)C(=O)OC[C@@H](NC(=O)[C@@H](CC=C)CC(=O)N[C@@H](CO)Cc1ccccc1)C(C)(C)C,·,·,7,-8,36
COc1ccc(-n2c(SCc3cccc4ccccc34)nnc2-c2ccccc2)cc1,·,·,·,7,·
CC(COc1ccccc1C#N)CN1CCC(C(O)(c2ccccc2)c2ccccc2)CC1 (stereo not drawn),·,·,·,3,·
Nc1cc(=O)[nH]c(SCC(=O)Nc2ccc3c(c2)CCC3)n1,3,12,3,11,-10
Cc1ccc(-c2c(C(=O)N/N=C/c3cccc(Cl)c3)nnn2-c2nonc2N)cc1,8,8,4,4,35
C#CCN(Cc1ccco1)C(=O)c1nnc2c3ccccc3n(S(=O)(=O)c3ccccc3)c2n1,·,·,0,11,-14
CCOc1ccc(S(=O)(=O)N(CC(=O)N/N=C/c2ccc(-c3ccc([N+](=O)[O-])cc3)o2)c2ccccc2)cc1,75*,12,4,33,15

# Compound activity: PubChem BioAssay, The Scripps Research Institute Molecular Screening Center
